ChEMBL document CHEMBL2384906, “Biological activity, design, synthesis and structure activity relationship of some novel derivatives of curcumin containing sulfonamides” (Eur J Med Chem, 2013)
≈ marks a conversion by molar mass, not a printed value. Calls of active or inactive are those of the source. No cut-off for these calls is given here.

How the values were obtained:
Staphylococcus aureus [1] = assay: Antimicrobial activity against Staphylococcus aureus ATCC 11632 assessed as diameter of inhibition zone at 20 uM after 24 hrs by Kirby -Baur disc diffusion method; type: functional
How it was run: (§1)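 Kirby-Bauer disc diffusion was used. Acetone stocks (160 µM) were serially doubled down to 80, 40 and 20 µM. 4 µL of each went onto 5 mm sterile paper discs, which were dried 30 min at 50 °C. Inoculum was 1.5 × 10⁸ CFU/mL diluted to 3 × 10² CFU/mL, and 50 µL was spread on Mueller-Hinton agar. After 24 h at 37 °C the inhibition-zone diameter was measured. Ciprofloxacin served as positive control.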

Aspergillus flavus [2] = assay: Antifungal activity against Aspergillus flavus MTCC 1021 after 48 hrs; type: functional; conditions: MTCC 1021, 48 h
QG-56 = assay: Cytotoxicity against human QG56 cells after 24 hrs by MTT assay; type: functional, cell-based
How it was run: (§2)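 The MTT assay seeded 5 × 10⁴ cells per well and grew them 24 h in RPMI 1640 with compound at 2.5–200 µM. Medium without cells was the blank and adriamycin the positive control. MTT was added for 4 h at 37 °C, formazan was solubilised, and absorbance was read at 570 nm. IC50 is the concentration that cuts viability 50% against untreated cells.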

HCT-116 = assay: Cytotoxicity against human HCT116 cells after 24 hrs by MTT assay; type: functional, cell-based; how it was run: as §2
Staphylococcus aureus [3] = assay: Antimicrobial activity against Staphylococcus aureus ATCC 11632 assessed as diameter of inhibition zone at 40 uM after 24 hrs by Kirby -Baur disc diffusion method; type: functional; conditions: ATCC 11632, 24 h, read-out: DIZ; how it was run: as §1
Bacillus cereus [4] = assay: Antimicrobial activity against Bacillus cereus MTCC 7350 after 24 hrs by broth micro serial dilution method; type: functional; conditions: MTCC 7350, 24 h
How it was run: (§3)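 This was broth microdilution in autoclaved Mueller-Hinton broth. 150 µL of compound per well was serially diluted […], and 50 µL of test organism was added. Plates were incubated 24 h at 37 °C and optical density was read.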

Aspergillus niger [5] = assay: Antifungal activity against Aspergillus niger MTCC 1108 after 48 hrs; type: functional; conditions: MTCC 1108, 48 h
Trichoderma viride [6] = assay: Antifungal activity against Trichoderma viride MTCC 1107 assessed as zone of inhibition at 80 uM after 48 hrs by disc diffusion method; type: functional; conditions: MTCC 1107, 48 h, read-out: IZ
How it was run: (§4)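 Spores from 4-day potato dextrose agar cultures, suspended in sterile water at 1.5 × 10⁵ CFU/mL. 0.2 mL was spread on potato dextrose agar. 5 mm filter-paper discs soaked with test compound were laid on the lawn. Incubation was 48 h at 28 °C, then the inhibition zone was measured in mm. Fluconazole was the positive control and acetone the negative control.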

Curvularia lunata [7] = assay: Antifungal activity against Curvularia lunata MTCC 581 assessed as zone of inhibition at 80 uM after 48 hrs by disc diffusion method; type: functional; conditions: MTCC 581, 48 h, read-out: IZ; how it was run: as §4
Mus musculus = assay: Antiinflammatory activity in mouse assessed as inhibition of carrageenan-induced increase in paw volume at 200 mg/kg administered 1 hr prior to carrageenan challenge measured after 3 hrs relative to control; type: functional
How it was run: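 Mice were fasted 2 h and placed in groups of five. Controls received saline i.p. Phenylbutazone was given at 100 mg/kg i.p., curcumin at 200 mg/kg i.p., and derivatives at 200 mg/kg. After 1 h, 0.1 mL of 1% carrageenan in saline was injected subplantar into the right hind paw. Paw volume was followed by plethysmometer for 3 h, and % inhibition was calculated as (Vc − Vt)/Vc × 100.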

Bacillus cereus [8] = assay: Antimicrobial activity against Bacillus cereus MTCC 7350 assessed as diameter of inhibition zone at 80 uM after 24 hrs by Kirby -Baur disc diffusion method; type: functional; conditions: MTCC 7350, 24 h, read-out: DIZ; how it was run: as §1
Aspergillus niger [9] = assay: Antifungal activity against Aspergillus niger MTCC 1108 assessed as zone of inhibition at 80 uM after 48 hrs by disc diffusion method; type: functional; conditions: MTCC 1108, 48 h, read-out: IZ; how it was run: as §4
Trichoderma viride [10] = assay: Antifungal activity against Trichoderma viride MTCC 1107 assessed as zone of inhibition at 40 uM after 48 hrs by disc diffusion method; type: functional; conditions: MTCC 1107, 48 h, read-out: IZ; how it was run: as §4
Bacillus cereus [11] = assay: Antimicrobial activity against Bacillus cereus MTCC 7350 assessed as diameter of inhibition zone at 20 uM after 24 hrs by Kirby -Baur disc diffusion method; type: functional; how it was run: as §1
HepG2 = assay: Cytotoxicity against human HepG2 cells after 24 hrs by MTT assay; type: functional, cell-based; how it was run: as §2
Salmonella typhi [12] = assay: Antimicrobial activity against Salmonella typhi ATCC 23564 after 24 hrs by broth micro serial dilution method; type: functional; conditions: Salmonella enterica subsp. enterica serovar Typhi
Escherichia coli [13] = assay: Antimicrobial activity against Escherichia coli ATCC 35218 assessed as diameter of inhibition zone at 80 uM after 24 hrs by Kirby -Baur disc diffusion method; type: functional; how it was run: as §1
Aspergillus niger [14] = assay: Antifungal activity against Aspergillus niger MTCC 1108 assessed as zone of inhibition at 20 uM after 48 hrs by disc diffusion method; type: functional; how it was run: as §4
HeLa = assay: Cytotoxicity against human HeLa cells after 24 hrs by MTT assay; type: functional, cell-based; how it was run: as §2
Trichoderma viride [15] = assay: Antifungal activity against Trichoderma viride MTCC 1107 assessed as zone of inhibition at 20 uM after 48 hrs by disc diffusion method; type: functional; conditions: MTCC 1107, 48 h, read-out: IZ; how it was run: as §4
Aspergillus flavus [16] = assay: Antifungal activity against Aspergillus flavus MTCC 1021 assessed as zone of inhibition at 80 uM after 48 hrs by disc diffusion method; type: functional; conditions: MTCC 1021, 48 h, read-out: IZ; how it was run: as §4
Pseudomonas aeruginosa [17] = assay: Antimicrobial activity against Pseudomonas aeruginosa ATCC 15499 assessed as diameter of inhibition zone at 80 uM after 24 hrs by Kirby -Baur disc diffusion method; type: functional; how it was run: as §1
Aspergillus flavus [18] = assay: Antifungal activity against Aspergillus flavus MTCC 1021 assessed as zone of inhibition at 20 uM after 48 hrs by disc diffusion method; type: functional; conditions: MTCC 1021, 48 h, read-out: IZ; how it was run: as §4
Curvularia lunata [19] = assay: Antifungal activity against Curvularia lunata MTCC 581 after 48 hrs; type: functional; conditions: MTCC 581, 48 h
Aspergillus flavus [20] = assay: Antifungal activity against Aspergillus flavus MTCC 1021 assessed as zone of inhibition at 40 uM after 48 hrs by disc diffusion method; type: functional; conditions: MTCC 1021, 48 h, read-out: IZ; how it was run: as §4
Curvularia lunata [21] = assay: Antifungal activity against Curvularia lunata MTCC 581 assessed as zone of inhibition at 40 uM after 48 hrs by disc diffusion method; type: functional; conditions: MTCC 581, 48 h, read-out: IZ; how it was run: as §4
Curvularia lunata [22] = assay: Antifungal activity against Curvularia lunata MTCC 581 assessed as zone of inhibition at 20 uM after 48 hrs by disc diffusion method; type: functional; conditions: MTCC 581, 48 h, read-out: IZ; how it was run: as §4
Staphylococcus aureus [23] = assay: Antimicrobial activity against Staphylococcus aureus ATCC 11632 after 24 hrs by broth micro serial dilution method; type: functional; conditions: ATCC 11632, 24 h; how it was run: as §3
Pseudomonas aeruginosa [24] = assay: Antimicrobial activity against Pseudomonas aeruginosa ATCC 15499 after 24 hrs by broth micro serial dilution method; type: functional; conditions: ATCC 15499, 24 h; how it was run: as §3
Trichoderma viride [25] = assay: Antifungal activity against Trichoderma viride MTCC 1107 after 48 hrs; type: functional; conditions: MTCC 1107, 48 h
Bacillus cereus [26] = assay: Antimicrobial activity against Bacillus cereus MTCC 7350 assessed as diameter of inhibition zone at 40 uM after 24 hrs by Kirby -Baur disc diffusion method; type: functional; how it was run: as §1
Salmonella typhi [27] = assay: Antimicrobial activity against Salmonella typhi ATCC 23564 assessed as diameter of inhibition zone at 80 uM after 24 hrs by Kirby -Baur disc diffusion method; type: functional; conditions: Salmonella enterica subsp. enterica serovar Typhi
Staphylococcus aureus [28] = assay: Antimicrobial activity against Staphylococcus aureus ATCC 11632 assessed as diameter of inhibition zone at 80 uM after 24 hrs by Kirby -Baur disc diffusion method; type: functional; conditions: ATCC 11632, 24 h, read-out: DIZ; how it was run: as §1
Escherichia coli [29] = assay: Antimicrobial activity against Escherichia coli ATCC 35218 after 24 hrs by broth micro serial dilution method; type: functional; conditions: ATCC 35218, 24 h; how it was run: as §3
Aspergillus niger [30] = assay: Antifungal activity against Aspergillus niger MTCC 1108 assessed as zone of inhibition at 40 uM after 48 hrs by disc diffusion method; type: functional; conditions: MTCC 1108, 48 h, read-out: IZ; how it was run: as §4

`COc1ccc(NS(=O)(=O)c2ccc(/N=N/C(C(=O)/C=C/c3ccc(O)c(OC)c3)=C(O)\C=C\c3ccc(O)c(OC)c3)cc2)nn1` was tested. Which “diameter of the inhibition zone (DIZ)” value (Staphylococcus aureus [1]) did it give?
Its value is “inactive”.

And the MIC (Aspergillus flavus [2])?
The MIC was 40 µM (≈ 26.4 µg/mL).

What about the IC50 (QG-56) of the same compound?
The IC50 was over 100 µM.

And the IC50 (HCT-116)?
The IC50 was “Not Active”.

What about the zone of inhibition at 40 µM (Staphylococcus aureus [3]) of the same compound?
Its zone of inhibition at 40 µM is 9 mm.

And the MIC (Bacillus cereus [4])?
The MIC was over 80 µM.

And the MIC (Aspergillus niger [5])?
Its MIC is over 80 µM.

What about the zone of inhibition at 80 µM (Trichoderma viride [6]) of the same compound?
The zone of inhibition at 80 µM was 19 mm.

And the zone of inhibition at 80 µM (Curvularia lunata [7])?
Its zone of inhibition at 80 µM is 19 mm.

What about the inhibition in vivo at 200 mg/kg (Mus musculus) of the same compound?
The inhibition in vivo at 200 mg/kg was 29%.

And the zone of inhibition at 80 µM (Bacillus cereus [8])?
The zone of inhibition at 80 µM was 9 mm.

What about the zone of inhibition at 80 µM (Aspergillus niger [9]) of the same compound?
The zone of inhibition at 80 µM was 12 mm.

And the zone of inhibition at 40 µM (Trichoderma viride [10])?
The zone of inhibition at 40 µM was 16 mm.

And the “diameter of the inhibition zone (DIZ)” value (Bacillus cereus [11])?
The value was “inactive”.

What about the IC50 (HepG2) of the same compound?
The IC50 was over 100 µM.

And the MIC (Salmonella typhi [12])?
The MIC was “inactive”.

And the “diameter of the inhibition zone (DIZ)” value (Escherichia coli [13])?
The value was “inactive”.

What about the “inhibition zone (IZ)” value (Aspergillus niger [14]) of the same compound?
The value was “inactive”.

And the IC50 (HeLa)?
The IC50 was 100 µM.

And the zone of inhibition at 20 µM (Trichoderma viride [15])?
The zone of inhibition at 20 µM was 12 mm.

And the zone of inhibition at 80 µM (Aspergillus flavus [16])?
The zone of inhibition at 80 µM was 15 mm.

And the “diameter of the inhibition zone (DIZ)” value (Pseudomonas aeruginosa [17])?
The value was “inactive”.

What about the zone of inhibition at 20 µM (Aspergillus flavus [18]) of the same compound?
Its zone of inhibition at 20 µM is 11 mm.

What about the MIC (Curvularia lunata [19]) of the same compound?
Its MIC is 20 µM (≈ 13.2 µg/mL).

And the zone of inhibition at 40 µM (Aspergillus flavus [20])?
The zone of inhibition at 40 µM was 12 mm.

And the zone of inhibition at 40 µM (Curvularia lunata [21])?
The zone of inhibition at 40 µM was 16 mm.

And the zone of inhibition at 20 µM (Curvularia lunata [22])?
The zone of inhibition at 20 µM was 12 mm.

And the MIC (Staphylococcus aureus [23])?
Its MIC is over 80 µM.

What about the MIC (Pseudomonas aeruginosa [24]) of the same compound?
Its MIC is over 80 µM.

And the MIC (Trichoderma viride [25])?
The MIC was 20 µM (≈ 13.2 µg/mL).

What about the “diameter of the inhibition zone (DIZ)” value (Bacillus cereus [26]) of the same compound?
The value was “inactive”.

And the “diameter of the inhibition zone (DIZ)” value (Salmonella typhi [27])?
Its value is “inactive”.

And the zone of inhibition at 80 µM (Staphylococcus aureus [28])?
The zone of inhibition at 80 µM was 11 mm.

And the MIC (Escherichia coli [29])?
The MIC was over 80 µM.

And the zone of inhibition at 40 µM (Aspergillus niger [30])?
The zone of inhibition at 40 µM was 9 mm.
